Results taken from ChEMBL document CHEMBL4002598, “Fusaric acid and analogues as Gram-negative bacterial quorum sensing inhibitors” (Eur J Med Chem, 2017).
Calls of active or inactive are those of the source. The calls are words filed in the database; no cut-off is given here.

Columns and labels:
[1] = tested on: Escherichia coli; assay: Inhibition of LuxR-dependent quorum sensing activity in Escherichia coli harboring reporter plasmid LuxI-GFP assessed as reduction in 3-oxo-C6-HSL-induced GFP expression at 3.1 ug/ml measured every 15 mins for 14 hrs by fluorescence assay
Outline: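 E. coli luxI-gfp monitor: overnight culture 16 h, 37 °C, 180 rpm, diluted to OD450 0.1 in BT minimal medium with 10% A10, 0.5% glucose, 0.5% Casamino Acids. Signal 3-oxo-C6-HSL at 10 nM final. GFP read at ex 485/em 535 nm and OD450 every 15 min, 14 h, 34 °C. Triplicate, 2-fold dilutions from 100 μg/ml.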

[2] = tested on: Escherichia coli; assay: Growth inhibition of Escherichia coli at 3.13 ug/ml
Outline: (§1)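 E. coli luxI-gfp reporter: overnight culture 16 h, 37 °C, 180 rpm, diluted to OD450 0.1 in BT minimal medium with 10% A10, 0.5% glucose, 0.5% Casamino Acids. 3-oxo-C6-HSL at 10 nM final. Growth read as OD450 every 15 min over 14 h at 34 °C alongside GFP. Triplicate, 2-fold dilutions from 100 μg/ml.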

[3] = tested on: Pseudomonas aeruginosa; assay: Inhibition of LasR-dependent quorum sensing activity in Pseudomonas aeruginosa harboring reporter plasmid lasB-GFP assessed as reduction in GFP expression up to 100 ug/ml measured every 15 mins for 14 hrs by fluorescence assay
Outline: (§2)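 P. aeruginosa lasB-gfp and rhlA-gfp reporters, grown 16 h at 37 °C with shaking, then diluted to OD450 0.1 in BT minimal medium (10% A10, 0.5% glucose, 0.5% Casamino Acids). No added signal molecule. Fluorescence at 485/535 nm and growth monitored every 15 min for 14 h at 34 °C. Concentrations up to 100 µg/ml.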

[4] = tested on: Escherichia coli; assay: Growth inhibition of Escherichia coli at 6.2 to 100 ug/ml; outline: as §1
[5] = tested on: Saccharomyces cerevisiae; assay: Inhibition of yeast Pma1 at 100 uM preincubated for 30 mins by spectrophotometric method
Outline: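 Pma1 purified from Saccharomyces cerevisiae plasma membrane, 0.5 µg per reaction. Enzyme preincubated 30 min at room temperature with 100 µM compound. Reaction buffer: 5 mM ATP, 10 mM MgSO4, 50 mM KNO3, 5 mM NaN3, 3.5 mM molybdate, 20 mM MES-KOH pH 5.9. Run 30 min, then stopped with acidic molybdate/ascorbate/SDS. Released phosphate read at 860 nm after arsenite-citrate treatment (Baginski method).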

[6] = molecular target: T1, HTH-type quorum-sensing regulator RhlR (Pseudomonas aeruginosa (strain ATCC 15692 / PAO1 / 1C / PRS 101 / LMG12228)) (UniProt P54292); assay: Inhibition of RhlR-dependent quorum sensing activity in Pseudomonas aeruginosa harboring reporter plasmid rhlA-gfp assessed as reduction in GFP expression up to 100 ug/ml measured every 15 mins for 14 hrs by fluorescence assay; outline: as §2
T1 sequence (whole entry): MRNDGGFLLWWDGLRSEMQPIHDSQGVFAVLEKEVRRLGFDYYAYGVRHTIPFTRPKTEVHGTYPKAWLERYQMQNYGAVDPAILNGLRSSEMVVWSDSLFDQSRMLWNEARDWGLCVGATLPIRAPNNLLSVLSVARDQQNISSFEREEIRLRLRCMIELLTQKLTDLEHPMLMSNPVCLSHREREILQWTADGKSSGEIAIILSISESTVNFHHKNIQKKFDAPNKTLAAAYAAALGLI

CCCCc1ccc(C(=O)O)nc1 [FUSARIC ACID]
inhibition [1]: Active | growth inhibition (GI) [2]: Non-Toxic | inhibition [3]: inactive | growth inhibition (GI) [4]: Toxic | inhibition [5]: inactive | inhibition [6]: inactive
